Measurements reported in ChEMBL document CHEMBL1926595, “Design and synthesis of 4,6-substituted-(diaphenylamino)quinazolines as potent EGFR inhibitors with antitumor activity” (Bioorg Med Chem, 2012).

Columns and labels:
[1] = system: HepG2; test: Induction of apoptosis in human HepG2 cells assessed as apoptotic cells at 2 uM after 3 days using annexin-V/PI double staining by flow cytometry (reference value: 0.98%); format: functional
[2] = Antiproliferative activity against human A16-F10 cells after 48 hrs by MTT assay; format: functional, cell-based; conditions: A16-F10, 48 h
How it was run: (§1)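 Cells were seeded at 7 × 10³ per well and, after 24 h, exposed while growing exponentially to a range of concentrations for 48 h. MTT (5 mg/mL stock in PBS) was added for 6 h, followed by 10% SDS in 0.01 N HCl for a further 4 h at 37 °C, then absorbance read at 570 nm. Survival was taken as % of untreated cells. IC50 came from 6-well replicates in at least two independent experiments.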

[3] = system: HepG2; test: Induction of apoptosis in human HepG2 cells after 3 days using annexin-V/PI double staining by flow cytometry; format: functional, cell-based
[4] = system: HepG2; test: Antiproliferative activity against human HepG2 cells after 48 hrs by MTT assay; format: functional, cell-based; conditions: HepG2, 48 h; how it was run: as §1
[5] = system: HepG2; test: Induction of apoptosis in human HepG2 cells assessed as apoptotic cells at 1 uM after 3 days using annexin-V/PI double staining by flow cytometry (reference value: 0.98%); format: functional
[6] = molecular target: Epidermal growth factor receptor (Homo sapiens, UniProt P00533); test: Inhibition of EGFR expressed in baculovirus infected Sf9 cells assessed as inhibition of autophosphorylation preincubated for 10 mins measured after 1 hr by DELFIA/Time-Resolved Fluorometry
Sequence of Epidermal growth factor receptor (P00533 whole entry): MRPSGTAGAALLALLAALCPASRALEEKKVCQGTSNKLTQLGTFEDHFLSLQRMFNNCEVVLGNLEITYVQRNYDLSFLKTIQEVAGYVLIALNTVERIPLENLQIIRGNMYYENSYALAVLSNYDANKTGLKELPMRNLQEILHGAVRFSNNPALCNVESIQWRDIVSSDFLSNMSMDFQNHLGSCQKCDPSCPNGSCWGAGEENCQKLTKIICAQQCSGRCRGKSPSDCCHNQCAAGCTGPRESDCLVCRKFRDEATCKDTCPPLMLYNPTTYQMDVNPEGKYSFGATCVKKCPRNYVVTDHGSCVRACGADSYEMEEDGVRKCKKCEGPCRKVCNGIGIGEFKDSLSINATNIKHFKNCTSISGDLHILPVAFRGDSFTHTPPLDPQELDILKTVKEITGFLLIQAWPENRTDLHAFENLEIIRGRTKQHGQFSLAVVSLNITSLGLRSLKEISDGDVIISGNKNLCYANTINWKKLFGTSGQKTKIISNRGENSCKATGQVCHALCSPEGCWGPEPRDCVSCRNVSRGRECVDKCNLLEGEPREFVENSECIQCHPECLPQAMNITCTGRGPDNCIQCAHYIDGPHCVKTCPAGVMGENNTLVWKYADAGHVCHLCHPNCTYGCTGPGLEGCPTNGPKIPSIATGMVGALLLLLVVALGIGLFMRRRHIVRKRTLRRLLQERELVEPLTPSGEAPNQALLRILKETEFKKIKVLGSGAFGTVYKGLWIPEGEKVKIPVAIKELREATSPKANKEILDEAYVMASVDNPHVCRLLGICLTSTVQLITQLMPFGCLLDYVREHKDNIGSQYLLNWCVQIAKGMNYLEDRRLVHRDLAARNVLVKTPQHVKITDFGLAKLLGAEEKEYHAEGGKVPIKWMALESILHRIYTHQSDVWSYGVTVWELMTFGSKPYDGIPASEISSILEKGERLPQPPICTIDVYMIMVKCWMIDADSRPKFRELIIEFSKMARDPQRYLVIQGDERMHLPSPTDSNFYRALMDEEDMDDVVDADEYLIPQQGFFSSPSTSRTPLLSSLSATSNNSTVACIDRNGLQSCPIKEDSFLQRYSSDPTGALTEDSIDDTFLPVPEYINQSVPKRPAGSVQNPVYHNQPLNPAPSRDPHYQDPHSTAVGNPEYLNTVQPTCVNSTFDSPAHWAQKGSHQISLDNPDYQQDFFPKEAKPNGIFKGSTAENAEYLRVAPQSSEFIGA

Compound	Activity [1]	IC50 [2]	Activity [3]	IC50 [4]	Activity [5]	IC50 [6]
Oc1ccc(CNc2ccc3ncnc(Nc4cccc(Br)c4)c3c2)cc1	54.2%	0.59 µM	Dose-dependent effect	0.28 µM	20.8%	–
COc1ccc(CNc2ccc3ncnc(Nc4cccc(Br)c4)c3c2)cc1	–	10.4 µM	–	5.43 µM	–	–
COc1ccccc1CNc1ccc2ncnc(Nc3cccc(Br)c3)c2c1	–	12.5 µM	–	8.82 µM	–	11.2 µM
Oc1ccc(CNc2ccc3ncnc(Nc4cccc(Cl)c4)c3c2)cc1	–	1.58 µM	–	1.52 µM	–	1.87 µM
Clc1cccc(Nc2ncnc3ccc(NCc4ccccc4Br)cc23)c1	–	5.83 µM	–	4.17 µM	–	–
Clc1cccc(Nc2ncnc3ccc(NCc4ccc(Br)cc4)cc23)c1	–	4.01 µM	–	3.81 µM	–	5.67 µM
C#Cc1cccc(Nc2ncnc3cc(OCCOC)c(OCCOC)cc23)c1 [ERLOTINIB]	–	0.02 µM	–	–	–	–
COc1ccccc1CNc1ccc2ncnc(Nc3cccc(Cl)c3)c2c1	–	14.8 µM	–	9.85 µM	–	13.9 µM
Brc1cccc(Nc2ncnc3ccc(NCc4ccccc4Br)cc23)c1	–	4.38 µM	–	2.76 µM	–	–
Clc1ccccc1CNc1ccc2ncnc(Nc3cccc(Br)c3)c2c1	–	3.74 µM	–	1.82 µM	–	–
Oc1ccccc1CNc1ccc2ncnc(Nc3cccc(Cl)c3)c2c1	–	3.18 µM	–	2.08 µM	–	3.54 µM
Clc1ccc(CNc2ccc3ncnc(Nc4cccc(Cl)c4)c3c2)cc1	–	2.67 µM	–	1.78 µM	–	4.41 µM
Clc1cccc(Nc2ncnc3ccc(NCc4ccccc4Cl)cc23)c1	–	7.12 µM	–	5.33 µM	–	–
Clc1ccc(CNc2ccc3ncnc(Nc4cccc(Br)c4)c3c2)cc1	–	1.82 µM	–	0.92 µM	–	1.64 µM
Oc1ccccc1CNc1ccc2ncnc(Nc3cccc(Br)c3)c2c1	–	1.87 µM	–	1.26 µM	–	3.22 µM
Brc1ccc(CNc2ccc3ncnc(Nc4cccc(Br)c4)c3c2)cc1	–	2.21 µM	–	1.41 µM	–	3.13 µM
COc1ccc(CNc2ccc3ncnc(Nc4cccc(Cl)c4)c3c2)cc1	–	8.43 µM	–	5.26 µM	–	–
Fc1ccc(CNc2ccc3ncnc(Nc4cccc(Cl)c4)c3c2)cc1	–	2.95 µM	–	2.69 µM	–	–
Fc1ccc(CNc2ccc3ncnc(Nc4cccc(Br)c4)c3c2)cc1	–	2.09 µM	–	1.77 µM	–	–
